Experimental data from paper PMC5992016 (Movement disorders : official journal of the Movement …, 2018).
Where a name gives a salt, the structure may show the parent alone.

Tests used:
[1] = tested on: AIMs (abnormal involuntary movements) in rodents; details: cited from earlier work; for effect on AIMs in rodents: inhibitor of PDEs 5, 6 and 9
[2] = tested on: L-Dopa-induced dyskinesias in MPTP-treated macaques; test: Acute co-administration with s.c. L-Dopa: LID scores; type: in vivo, Macaca fascicularis; details: L-Dopa optimal dose s.c.; amantadine 5 or 10 mg/kg s.c.
Procedure, shortened: (§1)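 Used MPTP macaques (3 male, 2 female) on oral carbidopa/levodopa maintenance. Optimal s.c. L-Dopa methyl ester dose (MDS reduction 50–75%) was set per animal, with benserazide at one quarter. Amantadine or test compound (DMSO/cremophor) or vehicle was given s.c. just before. Blinded live and video scoring ran off-state, then from 30 min every 20 min. Part II: peak (50 min) and summed total. Part I: MDS AUC. Triplicate runs were averaged.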

[3] = tested on: parkinsonian motor disability in MPTP-treated macaques; test: Acute co-administration with s.c. L-Dopa: motor disability scores; type: in vivo, Macaca fascicularis; details: amantadine 5 and 10 mg/kg s.c.
Procedure, shortened: as §1

[4] = tested on: hand movement speed in MPTP-treated macaques; test: Acute co-administration with s.c. L-Dopa: Klüver board test; type: in vivo, Macaca fascicularis

Q: For FC(F)(F)Cn1cc(-c2ccncc2)c(-c2ccc(OCc3ccc4ccccc4n3)cc2)n1 [TP-10], which “antidyskinetic effects in rodents” value ([1]; preliminary tests) is on record?
A: antidyskinetic effects

Q: With CCCOc1ccc(S(=O)(=O)N2CCN(CC)CC2)cc1-c1nc2c(CC)n(Cc3ccccn3)nc2c(=O)[nH]1 [UK343664] as the compound, how does the “effect on AIMs in rodents” value [1] read?
A: improves AIMs

Q: With CCCOc1ccccc1-c1nc2nn[nH]c2c(=O)[nH]1 [zaprinast] as the compound, how does the “effect on AIMs in rodents” value [1] read?
A: improves AIMs

Q: With NC12CC3CC(CC(C3)C1)C2 [amantadine, amantadine hydrochloride] as the compound, how does the “effect on LID compared with MR1916” value [2] read?
A: similar

Q: And the “effect on MDS in the on state” value ([3]; L-Dopa optimal dose s.c.)?
A: significantly increased MDS

Q: What about the “effect on MDS” value ([3]; L-Dopa suboptimal dose s.c.) of the same compound?
A: reduced the beneficial effect of L-Dopa on MDS

Q: What about the “movement speed (time) in KBT in the on state” value ([4]; L-Dopa optimal dose s.c., amantadine 10 mg/kg s.c.) of the same compound?
A: increased

Q: What about the “movement speed (time) in KBT” value ([4]; L-Dopa suboptimal dose s.c., highest dose (MR1916 0.05 mg/kg, amantadine 10 mg/kg s.c.)) of the same compound?
A: increased
